From paper PMC5110367 (Nature chemical biology, 2016)
Positions count from the first letter of the chain named. pEC50: −log10 of the molar value. Like-named read-outs stand apart in the source and are kept apart here.

Assays:
PPARα [1] = biological target: T1, PPARα (Mus musculus, UniProt P23204); assay: PPRE-driven luciferase assay in primary astrocytes; assay type: cell-based; settings: cultured astrocytes, different concentrations, 4 h
T1 sequence (P23204 1-468): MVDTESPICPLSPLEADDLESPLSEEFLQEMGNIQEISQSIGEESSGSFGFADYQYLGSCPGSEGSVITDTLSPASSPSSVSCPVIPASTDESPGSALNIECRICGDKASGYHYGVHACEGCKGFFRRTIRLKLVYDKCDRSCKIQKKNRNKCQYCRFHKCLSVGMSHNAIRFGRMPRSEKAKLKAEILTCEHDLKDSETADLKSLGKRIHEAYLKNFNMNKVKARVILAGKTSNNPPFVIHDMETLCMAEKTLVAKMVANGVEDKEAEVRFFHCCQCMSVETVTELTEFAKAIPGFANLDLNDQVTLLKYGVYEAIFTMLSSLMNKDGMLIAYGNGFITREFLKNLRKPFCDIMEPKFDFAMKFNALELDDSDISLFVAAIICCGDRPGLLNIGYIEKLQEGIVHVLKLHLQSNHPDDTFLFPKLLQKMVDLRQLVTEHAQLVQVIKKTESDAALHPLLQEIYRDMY

Y464D-Ppara = biological target: T2, Y464D-Ppara (Mus musculus, UniProt P23204, Y464D); assay type: cell-based; settings: Ppara-null astrocytes transduced with lenti-Y464D-Ppara, 4 h
T2 sequence (P23204 1-468 Y464D): T1 sequence (P23204 1-468) with Y464D

[2] = tested on: Ppara-null hippocampal neurons; assay type: cell-based, mouse
How it was run: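 Cell lysates were made in RIPA buffer with protease/phosphatase inhibitors, needle-sheared, rotated 30 min at 4°C and spun at 18,000 × g. Samples of 15–30 μg were run on 10% or 12% SDS gels and semidry-transferred to nitrocellulose. Anti-CREB (1:1000) was applied overnight at 4°C, then IR-dye secondary (1:17,000) for 45 min at room temperature. Infrared imaging followed, with densitometry normalised to loading controls.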

[3] = tested on: PPRE-driven luciferase activity; assay: PPRE-luciferase assay in Ppara-null astrocytes transduced with empty vector; assay type: cell-based, mouse; settings: 4 h
How it was run: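 Ppara-null astrocytes came from mixed glial cultures of 7-d-old pups. They were transduced 48 h with empty-vector lentivirions and transfected with tk-PPREx3-Luc reporter. After 24 h they were treated with different doses of test compound for 4 h, then luciferase activity was read. Values are mean ± SD of three independent experiments.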

PPARα LBD = biological target: T3, PPARα LBD (Homo sapiens, UniProt Q07869); assay: Lanthascreen TR-FRET PPAR-alpha coactivator assay; assay type: biochemical
T3 sequence (Q07869 239-466 limits assumed): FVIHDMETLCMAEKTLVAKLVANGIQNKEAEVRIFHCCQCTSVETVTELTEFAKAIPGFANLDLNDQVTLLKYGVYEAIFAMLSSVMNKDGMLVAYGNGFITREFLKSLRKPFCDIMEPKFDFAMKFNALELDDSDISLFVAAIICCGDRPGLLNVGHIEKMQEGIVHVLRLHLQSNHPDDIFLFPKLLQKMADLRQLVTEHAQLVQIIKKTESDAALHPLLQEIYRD

FL-Ppara = biological target: T4, FL-Ppara (Mus musculus, UniProt P23204); assay type: cell-based; settings: Ppara-null astrocytes transduced with lenti-FL-Ppara, 4 h
T4 sequence (P23204 1-468): T1 sequence (P23204 1-468)

PPARα [4] = biological target: T5, PPARα (Mus musculus, UniProt P23204, Y314D); assay type: binding; settings: lenti-GFP-Y314D-Ppara-transduced Ppara-null neurons
T5 sequence (P23204 1-468 Y314D): T1 sequence (P23204 1-468) with Y314D

PPARα [5] = biological target: T1, PPARα; assay type: binding; settings: lenti-FL-Ppara-transduced Ppara-null neurons; not with empty lenti-vector
[6] = Ppara-null neurons transduced with FL-Ppara
[7] = Ppara-null neurons transduced with lenti-Y314D-Ppara
[8] = Ppara-null neurons transduced with lenti-Y464D-Ppara
[9] = Ppara-null neurons transduced with lenti-Y464D/Y314D-Ppara

## CCCCCCCCCCCCCCCC(N)=O [HEX, hexadecanamide]
PPARα [1]
  PPRE-luciferase activity: increased the PPRE-luciferase activity in a dose-dependent manner
Y464D-Ppara
  PPRE-luciferase activity: unable to stimulate PPRE-luciferase activity
[2]; [6]
  expression of CREB: stimulated the expression of CREB
[2]; [7]
  expression of CREB: only partially restored the expression of CREB
[2]; [8]
  expression of CREB: remained unable to increase the expression of CREB
[2]; [9]
  expression of CREB: remained unable to increase the expression of CREB
[3]
  PPRE-driven luciferase activity: remained unable to induce PPRE-driven luciferase activity
PPARα LBD
  pEC50: 5.28
FL-Ppara
  PPRE-luciferase reporter activity: markedly induced PPRE reporter activity
PPARα [4]
  ligand detected by GC-MS in nuclear extract: low amount
PPARα [5]
  binding to de novo-synthesized PPARα (immunoprecipitation, GC-MS): found to be bound to de novo-synthesized PPARα

## CCCCCCCCC=CCCCCCCCC(N)=O [OCT, 9-octadecenamide]
PPARα [1]
  PPRE-luciferase activity: increased the PPRE-luciferase activity in a dose-dependent manner
Y464D-Ppara
  PPRE-luciferase activity: unable to stimulate PPRE-luciferase activity
[2]; [6]
  expression of CREB: stimulated the expression of CREB
[2]; [7]
  expression of CREB: only partially restored the expression of CREB
[2]; [8]
  expression of CREB: remained unable to increase the expression of CREB
[2]; [9]
  expression of CREB: remained unable to increase the expression of CREB
[3]
  PPRE-driven luciferase activity: remained unable to induce PPRE-driven luciferase activity
PPARα LBD
  pEC50: 5.32
FL-Ppara
  PPRE-luciferase reporter activity: markedly induced PPRE reporter activity
PPARα [4]
  ligand detected by GC-MS in nuclear extract: low amount
PPARα [5]
  binding to de novo-synthesized PPARα (immunoprecipitation, GC-MS): found to be bound to de novo-synthesized PPARα
